What was measured:
Type in all cases: functional
[1] = test system: HL-60(TB); assay: Growth inhibition of human HL-60(TB) cells assessed as cell growth at 10 uM incubated for 48 hrs by sulforhodamine B assay relative to control; details: read-out: Activity
Procedure, shortened: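 Screened by the NCI Developmental Therapeutics Program on its panel of 60 human tumour cell lines. Compounds were first tested at a single 10 µM dose, and compounds active there went to dose-response curves. Growth is expressed relative to untreated control (100%). GI50 (50% of maximal proliferation inhibition) and TGI (total growth inhibition) were derived from the dose-response data.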

[2] = test system: Hs-578T; assay: Growth inhibition of human Hs-578T cells assessed as cell growth at 10 uM incubated for 48 hrs by sulforhodamine B assay relative to control; details: read-out: Activity
Procedure, shortened: (§1)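 Submitted to the NCI Developmental Therapeutics Program for the NCI60 human tumour cell line panel. First screen at a single 10 µM concentration. Read-out is growth relative to untreated control cells set at 100%.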

[3] = test system: HCT-15; assay: Growth inhibition of human HCT-15 cells assessed as cell growth at 10 uM incubated for 48 hrs by sulforhodamine B assay relative to control; details: read-out: Activity; procedure, shortened: as §1
[4] = test system: TK-10; assay: Growth inhibition of human TK-10 cells assessed as cell growth at 10 uM incubated for 48 hrs by sulforhodamine B assay relative to control; details: read-out: Activity
Procedure, shortened: (§2)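 Run by the NCI Developmental Therapeutics Program as part of its 60-line human tumour panel. Each compound tested at a single 10 µM dose. Growth expressed as % relative to untreated control cells (100%).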

[5] = test system: T47D; assay: Growth inhibition of human T47D cells assessed as cell growth at 10 uM incubated for 48 hrs by sulforhodamine B assay relative to control; details: read-out: Activity; procedure, shortened: as §2
[6] = test system: HOP-62; assay: Growth inhibition of human HOP-62 cells assessed as cell growth at 10 uM incubated for 48 hrs by sulforhodamine B assay relative to control; details: read-out: Activity; procedure, shortened: as §1
[7] = test system: MOLT-4; assay: Growth inhibition of human MOLT-4 cells assessed as cell growth at 10 uM incubated for 48 hrs by sulforhodamine B assay relative to control; details: read-out: Activity; procedure, shortened: as §1
[8] = test system: BT-549; assay: Growth inhibition of human BT-549 cells assessed as cell growth at 10 uM incubated for 48 hrs by sulforhodamine B assay relative to control; details: read-out: Activity
Procedure, shortened: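 NCI Developmental Therapeutics Program NCI60 human tumour cell line panel, one-dose primary screen with every compound at 10 µM. Growth is expressed as % of untreated control cells (100%).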

[9] = test system: NCI-H522; assay: Growth inhibition of human NCI-H522 cells assessed as cell growth at 10 uM incubated for 48 hrs by sulforhodamine B assay relative to control; details: read-out: Activity; procedure, shortened: as §1
[10] = test system: CCRF-CEM; assay: Growth inhibition of human CCRF-CEM cells assessed as cell growth at 10 uM incubated for 48 hrs by sulforhodamine B assay relative to control; details: read-out: Activity
Procedure, shortened: (§3)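 NCI Developmental Therapeutics Program NCI60 panel. Compounds that were active in the 10 µM one-dose screen went on to dose–response testing. Growth at each concentration is expressed relative to untreated control (100%). GI50 (concentration giving 50% of maximal inhibition of proliferation) and TGI (concentration giving total growth inhibition) were derived from the curves.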

[11] = test system: SK-MEL-2; assay: Growth inhibition of human SK-MEL-2 cells assessed as cell growth at 10 uM incubated for 48 hrs by sulforhodamine B assay relative to control; details: read-out: Activity; procedure, shortened: as §2
[12] = test system: DU-145; assay: Growth inhibition of human DU-145 cells assessed as cell growth at 10 uM incubated for 48 hrs by sulforhodamine B assay relative to control; details: read-out: Activity; procedure, shortened: as §3
[13] = test system: HT-29; assay: Growth inhibition of human HT-29 cells assessed as cell growth at 10 uM incubated for 48 hrs by sulforhodamine B assay relative to control; details: read-out: Activity; procedure, shortened: as §1
[14] = test system: NCI/ADR-RES; assay: Growth inhibition of human NCI/ADR-RES cells assessed as cell growth at 10 uM incubated for 48 hrs by sulforhodamine B assay relative to control; details: read-out: Activity; procedure, shortened: as §1
[15] = test system: 786-0; assay: Growth inhibition of human 786-0 cells assessed as cell growth at 10 uM incubated for 48 hrs by sulforhodamine B assay relative to control; details: read-out: Activity; procedure, shortened: as §3
[16] = test system: SK-OV-3; assay: Growth inhibition of human SK-OV-3 cells assessed as cell growth at 10 uM incubated for 48 hrs by sulforhodamine B assay relative to control; details: read-out: Activity; procedure, shortened: as §2
[17] = test system: UACC-257; assay: Growth inhibition of human UACC-257 cells assessed as cell growth at 10 uM incubated for 48 hrs by sulforhodamine B assay relative to control; details: read-out: Activity; procedure, shortened: as §2
[18] = test system: SNB-75; assay: Growth inhibition of human SNB-75 cells assessed as cell growth at 10 uM incubated for 48 hrs by sulforhodamine B assay relative to control; details: read-out: Activity; procedure, shortened: as §2
[19] = test system: MDA-MB-231; assay: Growth inhibition of human MDA-MB-231 cells assessed as cell growth at 10 uM incubated for 48 hrs by sulforhodamine B assay relative to control; details: read-out: Activity; procedure, shortened: as §1
[20] = test system: NCI-H460; assay: Growth inhibition of human NCI-H460 cells assessed as cell growth at 10 uM incubated for 48 hrs by sulforhodamine B assay relative to control; details: read-out: Activity; procedure, shortened: as §1
[21] = test system: HOP-92; assay: Growth inhibition of human HOP-92 cells assessed as cell growth at 10 uM incubated for 48 hrs by sulforhodamine B assay relative to control; details: read-out: Activity; procedure, shortened: as §1
[22] = test system: CAKI-1; assay: Growth inhibition of human CAKI-1 cells assessed as cell growth at 10 uM incubated for 48 hrs by sulforhodamine B assay relative to control; details: read-out: Activity; procedure, shortened: as §3
[23] = test system: MCF7; assay: Growth inhibition of human MCF7 cells assessed as cell growth at 10 uM incubated for 48 hrs by sulforhodamine B assay relative to control; details: read-out: Activity; procedure, shortened: as §1
[24] = test system: SF-539; assay: Growth inhibition of human SF-539 cells assessed as cell growth at 10 uM incubated for 48 hrs by sulforhodamine B assay relative to control; details: read-out: Activity; procedure, shortened: as §2
[25] = test system: MDA-MB-468; assay: Growth inhibition of human MDA-MB-468 cells incubated for 48 hrs by sulforhodamine B assay
Procedure, shortened: (§4)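 NCI60 panel at the NCI Developmental Therapeutics Program. Only compounds active in the 10 µM screen went to dose-response testing. GI50, the concentration giving 50% of maximal inhibition of proliferation, and TGI, the concentration giving total growth inhibition, were derived from the dose-response curves.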

[26] = test system: IGROV-1; assay: Growth inhibition of human IGROV-1 cells incubated for 48 hrs by sulforhodamine B assay; procedure, shortened: as §4
[27] = test system: TK-10; assay: Growth inhibition of human TK-10 cells assessed as cell growth at 1 uM incubated for 48 hrs by sulforhodamine B assay relative to control; details: read-out: Activity
[28] = test system: SK-MEL-2; assay: Growth inhibition of human SK-MEL-2 cells assessed as cell growth at 0.01 uM incubated for 48 hrs by sulforhodamine B assay relative to control; details: read-out: Activity
[29] = test system: SW-620; assay: Growth inhibition of human SW-620 cells incubated for 48 hrs by sulforhodamine B assay
Procedure, shortened: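 NCI DTP 60-line human tumour panel. Dose-response curves were run only for ligands active in the initial 10 µM screen. GI50 (concentration giving 50% of maximal inhibition of proliferation) and TGI (concentration giving total growth inhibition) were derived from these curves.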

[30] = test system: SK-MEL-2; assay: Growth inhibition of human SK-MEL-2 cells assessed as cell growth at 1 uM incubated for 48 hrs by sulforhodamine B assay relative to control; details: read-out: Activity

Compound	growth at 10 µM [2]	growth at 10 µM [3]	growth at 10 µM [4]	growth at 10 µM [5]	growth at 10 µM [6]	growth at 10 µM [7]	growth at 10 µM [8]	growth at 10 µM [9]	growth at 10 µM [10]	growth at 10 µM [11]	growth at 10 µM [13]	growth at 10 µM [14]	growth at 10 µM [15]	growth at 10 µM [16]	growth at 10 µM [17]	growth at 10 µM [19]	growth at 10 µM [20]	growth at 10 µM [21]	growth at 10 µM [23]	growth at 10 µM [24]	further results
Cc1ccc(S(=O)(=O)n2ccc(-c3ccc(OCCCF)cc3)n2)cc1	109%	93.5%	62.8%	72.9%	108%	73.2%	99.9%	69.5%	75.6%	87.2%	86.4%	77.1%	89.6%	107%	80%	93.9%	89.6%	71.8%	78.3%	95.2%	growth at 10 µM [1]: 107%; growth at 10 µM [12]: 99.3%; growth at 10 µM [18]: 78.3%; growth at 10 µM [22]: 63.8%
COc1ccc(S(=O)(=O)n2ccc(-c3ccc4c(c3)CCC(C)(C)O4)n2)cc1	97.8%	97.6%	68.2%	46.7%	112%	65.9%	65.5%	55.6%	58.9%	84.4%	84.5%	57.3%	67.6%	90.4%	57.4%	87.7%	75.4%	61.4%	73.5%	103%	growth at 10 µM [1]: 60%; growth at 10 µM [18]: 84%; growth at 10 µM [22]: 63.3%
O=S(=O)(c1ccc(Br)cc1)n1ccc(-c2ccc(OCCCF)cc2)n1	115%	86.4%	70.8%	72.6%	118%	75.8%	110%	79.4%	92.3%	96.4%	89.4%	78.9%	85.3%	106%	77.9%	101%	90.1%	74.1%	75.6%	90.2%	growth at 10 µM [1]: 95.7%; growth at 10 µM [12]: 102%; growth at 10 µM [18]: 84.5%; growth at 10 µM [22]: 79.3%
Cc1cccc(NC(=O)c2sc3nc4c(cc3c2N)CN(Cc2ccccc2)CC4)c1	94.6%	97.5%	114%	98.6%	110%	103%	79%	114%	98.9%	129%	100%	101%	91.5%	105%	89.8%	113%	98.6%	100%	95.9%	79.9%	growth at 10 µM [1]: 108%; growth at 10 µM [12]: 89.3%; growth at 10 µM [18]: 101%
CCOc1ccc(-c2cc(N)n(S(=O)(=O)c3ccc(OC)cc3)n2)cc1	99.7%	98.7%	130%	96.4%	122%	85.2%	111%	101%	86.8%	110%	105%	103%	108%	114%	86.6%	92.4%	98.8%	82.2%	88.2%	98.4%	growth at 10 µM [1]: 126%; growth at 10 µM [12]: 110%; growth at 10 µM [18]: 89.9%
O=S(=O)(c1ccccc1)n1ccc(-c2ccc3c(c2)CCO3)n1	102%	92.8%	76.2%	68.8%	98.8%	85.6%	96%	61.7%	76.7%	86.5%	92.8%	76%	90.3%	104%	79.9%	82.9%	87.3%	41.8%	83.2%	86.7%	growth at 10 µM [1]: 109%; growth at 10 µM [12]: 95%; growth at 10 µM [18]: 76.2%; growth at 10 µM [22]: 75.3%
Cc1cc(C)c(NC(=O)c2sc3nc4c(cc3c2N)CN(Cc2ccccc2)CC4)c(C)c1	15%	12%	31%	12%	46%	21%	30%	-13%	12%	34%	3%	-18%	23%	36%	44%	38%	7%	12%	8%	-11%	GI50 [25]: 1.78 µM; TGI [25]: 88.7 µM; CC50 ([25]; read-out: LC50 (the source's name)): > 100 µM; GI50 [26]: 6.54 µM; LC50 [26]: > 100 µM; TGI [26]: > 100 µM; growth at 1 µM [27]: 95%; growth at 0.01 µM [28]: 108%; GI50 [29]: 2.6 µM; LC50 (concentration killing 50% of cells) [29]: > 100 µM; TGI [29]: 17.1 µM; growth at 10 µM [12]: -12%; growth at 10 µM [22]: 18%; growth at 1 µM [30]: 96%

— ChEMBL document CHEMBL4715736, “Identification of anticancer agents based on the thieno[2,3-b]pyridine and 1H-pyrazole molecular scaffolds” (2016)
